Results on 3 compounds are retold here after ChEMBL document CHEMBL3627702, “Navigating CYP1A Induction and Arylhydrocarbon Receptor Agonism in Drug Discovery. A Case History with S1P1 Agonists” (J Med Chem, 2015).

Data set [1] in a line: Lipophilicity, log D of the compound at pH 7.4. The format is physicochemical. The following applies: buffer.
The nature of data set [2]: AUC in Sprague-Dawley rat at 17 mg/kg, po QD measured on day 1. The format is ADME, organism-based. The following applies: in vivo. Summed up: (§1)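 Male CD rats (226−325 g), n = 3, given the compound once daily by oral gavage for 4 days. Vehicle was 1% (w/v) methylcellulose aq suspension at 3−6 mg/mL, dosed at 5 mL/kg (target 15−30 mg/kg). Tail vein blood was taken on days 1 and 4 up to 24 h postdose. Blood was diluted 1:1 with water, extracted by acetonitrile protein precipitation and analysed by LC−MS/MS against calibration standards in diluted blood.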

Data set [3] can be described thus: Cmax in Sprague-Dawley rat at 17 mg/kg, po QD measured on day 1. The format is ADME, organism-based. The following applies: in vivo. More on the design: dose 17 mg/kg, route oral. Summed up:
as §1

For data set [4], the system named is CYP1A1. Kind of data set: Induction of CYP1A1 mRNA expression in Sprague-Dawley rat hepatic microsomes at 17 mg/kg, po QD for 4 days relative to control. The following applies: read-out: FC. The format is ADME, organism-based, Liver. In short, it runs like this:
(§2)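 Male CD rats (226–325 g, n = 3) were dosed by oral gavage once daily for 4 days as a 1% w/v aqueous methylcellulose suspension (3–6 mg/mL, 5 mL/kg). At the end of the study, a left lateral liver lobe section was placed in RNALater and homogenised in TRIzol. RNA was purified, DNase-treated and converted to cDNA, and Cyp1a1 was read on low-density TaqMan arrays.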

Data set [5] relates to Rattus norvegicus. Put plainly: Dose normalized AUC in Sprague-Dawley rat at 17 mg/kg, po QD measured on day 1. The format is ADME, organism-based. The settings on record: in vivo. In short, it runs like this: as §1
For data set [6], the system named is CYP1A2. Kind of data set: Induction of CYP1A2 mRNA expression in Sprague-Dawley rat hepatic microsomes at 17 mg/kg, po QD for 4 days relative to control. The format is ADME, organism-based, Liver. The settings on record: read-out: FC.
Data set [7] relates to Rattus norvegicus. Put plainly: Dose normalized AUC in Sprague-Dawley rat at 17 mg/kg, po QD measured on day 4. The format is ADME, organism-based. The following applies: in vivo. Summed up: as §1
Data set [8] is described as follows: AUC in Sprague-Dawley rat at 17 mg/kg, po QD measured on day 4. The format is ADME, organism-based. The settings on record: in vivo. In short, it runs like this:
as §1

Data set [9] in a line: Cmax in Sprague-Dawley rat at 17 mg/kg, po QD measured on day 4. The format is ADME, organism-based. More on the design: dose 17 mg/kg, route oral. The settings on record: in vivo. In short, it runs like this: as §1
Data set [10] in a line: Dissociation constant, pKa of the compound. The format is physicochemical.
A short description of data set [11]: AUC in Sprague-Dawley rat at 22 mg/kg, po QD measured on day 4. The format is ADME, organism-based. The following applies: in vivo. In short, it runs like this: as §1
A short description of data set [12]: AUC in Sprague-Dawley rat at 22 mg/kg, po QD measured on day 1. The format is ADME, organism-based. The following applies: in vivo. In short, it runs like this: as §1
A short description of data set [13]: Cmax in Sprague-Dawley rat at 22 mg/kg, po QD measured on day 1. The following applies: in vivo. On the set-up: dose 22 mg/kg, route oral. The format is ADME, organism-based. Summed up: as §1
For data set [14], the system named is Rattus norvegicus. Put plainly: Dose normalized AUC in Sprague-Dawley rat at 22 mg/kg, po QD measured on day 4. The format is ADME, organism-based. The settings on record: in vivo. In short, it runs like this:
as §1

Data set [15] has as its system Rattus norvegicus. Kind of data set: Dose normalized AUC in Sprague-Dawley rat at 22 mg/kg, po QD measured on day 1. The following applies: in vivo. The format is ADME, organism-based. In short, it runs like this:
as §1

The nature of data set [16]: Cmax in Sprague-Dawley rat at 22 mg/kg, po QD measured on day 4. The format is ADME, organism-based. More on the design: dose 22 mg/kg, route oral. The settings on record: in vivo. Summed up:
as §1

Data set [17] deals with CYP1A1. Put plainly: Induction of CYP1A1 mRNA expression in Sprague-Dawley rat hepatic microsomes at 22 mg/kg, po QD for 4 days relative to control. The format is ADME, organism-based, Liver. The following applies: read-out: FC. Summed up:
as §2

Data set [18] relates to CYP1A2. Kind of data set: Induction of CYP1A2 mRNA expression in Sprague-Dawley rat hepatic microsomes at 22 mg/kg, po QD for 4 days relative to control. The settings on record: read-out: FC. The format is ADME, organism-based, Liver.
Data set [19] is described as follows: Half life in CD rat at 1 mg/kg, iv. The format is ADME, organism-based. The following applies: in vivo. Summed up: (§3)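 Male CD rats carried femoral vein (dosing) and jugular vein (sampling) cannulae and recovered at least 2 days. They received a 1 h iv infusion at 5 mL kg−1 h−1, target 1 mg/kg, at 0.2 mg/mL in DMSO/10% Kleptose in saline (≤5%:≥95%). pH was adjusted to 8.0 if needed and the solution filtered. Definitive studies used n = 3 in crossover; others used single animals.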

A short description of data set [20]: Oral bioavailability in CD rat at 3 mg/kg. The format is ADME, organism-based. The following applies: in vivo. Summed up: (§4)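 Male CD rats cannulated in the femoral and jugular veins, n = 3, crossover design. Day 1: 1 h iv infusion at 1 mg/kg (0.2 mg/mL in ≤5% DMSO/≥95% 10% Kleptose in saline, 5 mL/kg/h). Day 2: oral gavage at 3 mg/kg (0.6 mg/mL in 1% methylcellulose, 5 mL/kg). Blood assayed by LC–MS/MS after acetonitrile precipitation.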

Data set [21] can be described thus: AUC in Sprague-Dawley rat at 30 mg/kg, po QD measured on day 1. The format is ADME, organism-based. The following applies: in vivo. In short, it runs like this:
as §1

The nature of data set [22]: Volume of distribution at steady state in CD rat at 1 mg/kg, iv. The format is ADME, organism-based. The settings on record: in vivo, read-out: Vdss. In short, it runs like this:
as §4

The test system of data set [23] is CYP1A2. Put plainly: Induction of CYP1A2 mRNA expression in Sprague-Dawley rat hepatic microsomes at 30 mg/kg, po QD for 4 days relative to control. The format is ADME, organism-based, Liver. The following applies: read-out: FC.
The subject of data set [24] is Rattus norvegicus. Put plainly: Dose normalized AUC in Sprague-Dawley rat at 30 mg/kg, po QD measured on day 4. The format is ADME, organism-based. The following applies: in vivo. Summed up: as §1
Data set [25] is described as follows: Intrinsic clearance in rat hepatocytes by LC-MS/MS analysis. The following applies: read-out: CLH.
Data set [26] is described as follows: Intrinsic clearance in dog hepatocytes by LC-MS/MS analysis. The settings on record: read-out: CLH.
Data set [27] can be described thus: Intrinsic clearance in human hepatocytes by LC-MS/MS analysis. The settings on record: read-out: CLH.
Data set [28] addresses Sphingosine 1-phosphate receptor 3 (Homo sapiens, UniProt Q99500). Put plainly: Agonist activity at S1P3 receptor (unknown origin) expressed in RBL membranes assessed as GTPgammaS binding after 3 hrs. The format is functional, cell membranes. In short, it runs like this: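 Membranes from S1P3-expressing RBL cells were sucrose-gradient purified, used at 0.44 μg/well and coupled to WGA-coated SPA beads. Buffer was 20 mM HEPES, 10 mM MgCl2, 100 mM NaCl, pH 7.4, with 2 μg/well saponin. Precoupling was 30 min on ice. GDP was present at 5 μM final.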

Data set [29] deals with CYP1A1. Put plainly: Induction of CYP1A1 mRNA expression in Sprague-Dawley rat hepatic microsomes at 30 mg/kg, po QD for 4 days relative to control. The format is ADME, organism-based, Liver. The following applies: read-out: FC. In short, it runs like this: as §2
The subject of data set [30] is Rattus norvegicus. Kind of data set: Dose normalized AUC in Sprague-Dawley rat at 30 mg/kg, po QD measured on day 1. The format is ADME, organism-based. The settings on record: in vivo. In short, it runs like this: as §1
Data set [31] concerns the target Sphingosine 1-phosphate receptor 1 (Homo sapiens, UniProt P21453). Put plainly: Agonist activity at S1P1 receptor (unknown origin) expressed in CHO-K1 cells assessed as beta-arrestin recruitment after 60 mins by chemiluminescence assay. The settings on record: in the assay text read “after 90 mins” for “after 60 mins”. The format is cell-based. In short, it runs like this:
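PathHunter CHO-K1 cells stably express S1P1 and β-arrestin 2 fused to complementing β-galactosidase fragments. Cells in pH 7.4 HEPES/NaHCO3 buffer with 0.1% pluronic and 0.1% BSA were added to DMSO compound plates at 1 × 10^4 cells/well. Incubation was 90 min at 37 °C/5% CO2, then 15 min at room temperature. Galacton Star/Emerald II detection mix was added for 60 min at room temperature, and luminescence was read.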

A short description of data set [32]: Cmax in Sprague-Dawley rat at 30 mg/kg, po QD measured on day 4. The format is ADME, organism-based. More on the design: dose 30 mg/kg, route oral. The settings on record: in vivo. Summed up: as §1
A short description of data set [33]: Cmax in Sprague-Dawley rat at 30 mg/kg, po QD measured on day 1. The format is ADME, organism-based. On the set-up: dose 30 mg/kg, route oral. The following applies: in vivo. Summed up:
as §1

Data set [34] is described as follows: AUC in Sprague-Dawley rat at 30 mg/kg, po QD measured on day 4. The format is ADME, organism-based. The settings on record: in vivo. Summed up: as §1
Data set [35] in a line: Blood clearance in CD rat at 1 mg/kg, iv. The format is ADME, organism-based. In short, it runs like this: as §3

Some results are limits rather than exact numbers.

Sphingosine 1-phosphate receptor 1, sequence (P21453 whole entry, the tested form may be a part): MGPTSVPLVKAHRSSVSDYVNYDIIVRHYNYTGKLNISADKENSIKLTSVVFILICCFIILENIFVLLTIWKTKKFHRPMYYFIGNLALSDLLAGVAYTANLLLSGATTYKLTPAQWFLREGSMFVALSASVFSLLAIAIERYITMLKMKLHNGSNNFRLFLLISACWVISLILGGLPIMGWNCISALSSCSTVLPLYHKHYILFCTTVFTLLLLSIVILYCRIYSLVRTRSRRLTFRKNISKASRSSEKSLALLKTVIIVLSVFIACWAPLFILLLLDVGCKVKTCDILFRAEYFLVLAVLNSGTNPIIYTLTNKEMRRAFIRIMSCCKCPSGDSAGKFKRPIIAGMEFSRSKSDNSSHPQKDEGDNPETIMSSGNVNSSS
Sphingosine 1-phosphate receptor 3, sequence (Q99500 whole entry): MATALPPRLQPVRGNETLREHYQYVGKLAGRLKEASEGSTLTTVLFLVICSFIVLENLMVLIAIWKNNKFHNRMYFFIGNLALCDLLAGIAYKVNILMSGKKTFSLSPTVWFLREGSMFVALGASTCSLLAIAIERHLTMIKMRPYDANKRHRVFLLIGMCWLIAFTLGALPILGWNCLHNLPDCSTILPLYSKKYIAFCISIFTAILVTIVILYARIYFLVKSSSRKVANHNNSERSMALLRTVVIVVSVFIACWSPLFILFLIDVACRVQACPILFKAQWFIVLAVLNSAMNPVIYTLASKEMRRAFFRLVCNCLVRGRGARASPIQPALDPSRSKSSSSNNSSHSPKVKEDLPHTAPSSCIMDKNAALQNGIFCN

In the case of `Cc1c(-c2noc(-c3ccc(OC(C)C)c(C#N)c3)n2)cnc2c1CCN(C(CO)CO)C2`, the pH-dependent lipophilicity (logD) in data set [1] was determined as 2.15. Further, the figures for the AUC in data set [2] and in [8] were 12900 ng·h/mL and 16800 ng·h/mL, respectively. Also, the Cmax in data set [3] came out at 1610 ng/mL; in data set [9], 2170 ng/mL. In addition, the fold induction at 96 h with CYP1A1 [4] worked out at 0.9; with CYP1A2 [6] it was 2. Further, the AUC/dose came to 46 kg·min/L with Rattus norvegicus [5] and 59 kg·min/L in the data set with Rattus norvegicus [7].

The compound `Cc1c(-c2noc(-c3cnc(OC(C)C)c(C#N)c3)n2)ccc2c1CCN(C(CO)CO)C2` returned a logD in data set [1] of 2.84. The same compound returned a pKa in data set [10] of 7.3. In addition, the AUC came out at 28800 ng·h/mL in data set [11] and 24300 ng·h/mL in data set [12]. In addition, the highest concentration (Cmax) in [13] came to 2100 ng/mL; in data set [16], 2730 ng/mL. Besides, the AUC/dose in the data set on Rattus norvegicus [14] was 79 kg·min/L; with Rattus norvegicus [15] it was 66 kg·min/L. Moreover, the fold induction at 96 h was determined as 7 in the data set on CYP1A1 [17] and 3 in the data set with CYP1A2 [18].

In [19], `Cc1c(-c2noc(-c3ccc(OC(C)C)c(C#N)c3)n2)ccc2c1CCN(C[C@@H](O)CO)C2` had a half-life of 1.7 h. This compound gave a bioavailability in [20] of 56%. Further, the AUC in data set [21] is 7310 ng·h/mL; in [34] it was 7000 ng·h/mL. Moreover, the logD in data set [1] worked out at 2.16. For the same compound, the pKa in [10] came out at 7.7. The Vd in data set [22] came out at 6.6 L/kg. Further, the fold induction at 96 h amounted to 4.6 in the data set on CYP1A2 [23] and 62 in the data set on CYP1A1 [29]. In addition, the AUC/dose with Rattus norvegicus [24] and in the data set with Rattus norvegicus [30] was 15 kg·min/L each time. For the same compound, the CLint scaled in [25] is 2.1 mL/min/kg; in [26], 7.1 mL/min/kg; in [27], less than 0.85 mL/min/kg. The EC50 in data set [28] was more than 31600 nM; in data set [31] it was 7.94 nM. The values for the Cmax in data set [32] and in data set [33] were 710 ng/mL and 720 ng/mL, respectively. The same compound displayed a clearance in [35] of 53 mL/min/kg.
